In ChEMBL document CHEMBL1138668, “Structural studies on bioactive compounds. 39. Biological consequences of the structural modification of DHFR-inhibitory 2,4-diamino-6-(4-substituted benzylamino-3-nitrophenyl)-6-ethylpyrimidines ('benzoprims')” (J Med Chem, 2004):

How the values were obtained:
HT-29 [1] = test: Growth inhibitory activity against human HT-29 cell line in presence of Hypoxanthine thymidine(HT); format: functional
Method in brief: (§1)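 Same 4-day MTT growth assay in HCT-116 or HT29 cells, with hypoxanthine 100 µM and thymidine 20 µM (final) added together with the drug. Hypoxanthine stock was in 10 mM NaOH and thymidine in water. Readout was A550 against a time-zero plate. GI50 is the mean of three experiments.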

HCT-116 [2] = test: Growth inhibitory activity against human HCT116 cell line in presence of Hypoxanthine thymidine(HT); format: functional; method in brief: as §1
HT-29 [3] = test: Growth inhibitory activity against human HT-29 cell line; format: functional
Method in brief: (§2)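 HCT-116 or HT29 colon cells in RPMI 1640 with L-glutamine and 10% heat-inactivated FBS, 37 °C, 5% CO2. Cells were plated at densities suited to the growth rate and allowed to attach 4–24 h. Drug from 10 mM DMSO stocks was then added and cells incubated 4 days. MTT readout: 4 h with MTT, formazan dissolved in DMSO:glycine buffer (4:1), A550. A time-zero plate gave the starting density. Values are GI50, mean of three experiments.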

HCT-116 [4] = test: Growth inhibitory activity against human HCT116 cell line; format: functional; method in brief: as §2
Dihydrofolate reductase = biological target: T1, Dihydrofolate reductase (Rattus norvegicus, UniProt Q920D2); test: Inhibitory activity against rat liver Dihydrofolate reductase; settings: read-out: I50
T1 sequence (Q920D2 whole entry): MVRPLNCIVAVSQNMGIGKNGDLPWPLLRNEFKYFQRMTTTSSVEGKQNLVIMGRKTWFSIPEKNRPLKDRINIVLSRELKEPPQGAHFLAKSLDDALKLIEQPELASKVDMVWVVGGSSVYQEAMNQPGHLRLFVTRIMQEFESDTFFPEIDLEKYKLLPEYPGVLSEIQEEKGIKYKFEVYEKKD

Row | SMILES | GI50 (HT-29 [1]) [µM] | GI50 (HCT-116 [2]) [µM] | GI50 (HT-29 [3]) [µM] | GI50 (HCT-116 [4]) [nM] | IC50 (Dihydrofolate reductase) [nM]
1 | Nc1ncc(-c2ccc(Cl)c([N+](=O)[O-])c2)cn1 | > 50 | > 50 | > 50 | > 50000 | –
2 | CCc1nc(N)nc(N)c1-c1ccc2[nH]c(-c3ccc(Cl)cc3)[n+]([O-])c2c1 | > 50 | 9 | > 50 | 9000 | –
3 | Nc1nc(N)c2[nH]c(Cc3ccc(Cl)c(Cl)c3)nc2n1 | – | – | – | – | 252000
4 | CCc1nc(N)nc(N)c1-c1ccc2nn(-c3ccccc3)[n+]([O-])c2c1 | – | – | – | – | 2700
5 | CCc1nc(N)nc(N)c1-c1ccc(NCc2ccc(Cl)c(Cl)c2)c([N+](=O)[O-])c1 | – | – | – | – | 8
6 | CCc1nc(N)nc(N)c1-c1ccc2[nH]c(-c3ccc(F)cc3)[n+]([O-])c2c1 | 39 | 22 | 46 | 17000 | –
7 | CCc1nc(N)nc(N)c1-c1ccc(Cl)c([N+](=O)[O-])c1 | 40 | 38 | 3.8 | 250 | –
8 | CN(Cc1cnc2nc(N)nc(N)c2n1)c1ccc(C(=O)N[C@@H](CCC(=O)O)C(=O)O)cc1 [METHOTREXATE] | > 50 | > 50 | 0.07 | 10 | –

Further compounds by falling GI50 (HT-29 [1]), results first:

Row | GI50 (HT-29 [1]) [µM] | GI50 (HCT-116 [2]) [µM] | GI50 (HT-29 [3]) [µM] | GI50 (HCT-116 [4]) [nM] | IC50 (Dihydrofolate reductase) [nM] | SMILES
9 | 38 | 47 | 41 | 48000 | – | Nc1ncc(-c2ccc(NCc3ccc(F)cc3)c([N+](=O)[O-])c2)cn1
10 | 25 | 5 | 17 | 3000 | – | Nc1ncc(-c2ccc(NCc3ccc(Cl)cc3)c([N+](=O)[O-])c2)cn1
11 | 21 | 19 | 0.01 | 10 | – | COc1cc(NCc2ccc3nc(N)nc(N)c3c2C)cc(OC)c1OC [TRIMETREXATE]
12 | 17 | > 50 | 14 | > 50000 | – | CN(Cc1ccccc1)c1ccc(-c2cnc(N)nc2)cc1[N+](=O)[O-]
13 | 11.6 | 7.5 | 1.5 | 80 | – | CCc1nc(N)nc(N)c1-c1ccc(NCc2ccccc2OC)c([N+](=O)[O-])c1
14 | 9.2 | 7.4 | 0.48 | 80 | – | CCc1nc(N)nc(N)c1-c1ccc(N(C)Cc2ccccc2)c([N+](=O)[O-])c1
